# Laboratory results: ChEMBL document CHEMBL1144306, “1-Hydroxyalkyl-3-phenylthioureas as novel HDL-elevating agents” (2005)
# Key:
# Assay type in all cases: functional
# [1] = test system: Rattus norvegicus; experiment: Effect on level of apolipoprotein (Apo) AI (relative to untreated control) in cholesterol fed-male rats at 78 mg/kg/day
# Summary of the method: (§1)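 Six male Sprague–Dawley rats per group, fed a cholic acid/cholesterol-supplemented diet, received compound in the diet ad libitum for eight days. Serum Apo A–I was measured by SDS-PAGE or by rat competition ELISA and reported as % change versus untreated controls (p < 0.05). Gemfibrozil was the internal positive control in each study.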
# [2] = test system: Rattus norvegicus; experiment: Effect on level of high density lipoprotein cholesterol (relative to untreated control) in cholesterol fed-male rats at 78 mg/kg/day
# Summary of the method: (§2)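 Male Sprague–Dawley rats (groups of six) fed a cholic acid- and cholesterol-supplemented diet; compound mixed into the diet, given ad libitum for eight days. Lipoproteins were separated by ultracentrifugation, and cholesterol was measured by an enzymatic colorimetric method. Results are % change versus untreated controls, with significance at p < 0.05.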
# [3] = test system: Rattus norvegicus; experiment: Effect on level of triglyceride in (relative to untreated control) in cholesterol fed-male rats at 78 mg/kg/day
# Summary of the method: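 Compound given in diet ad libitum for eight days to groups of six male Sprague–Dawley rats on a cholic acid and cholesterol-supplemented diet. Serum triglycerides expressed as % change relative to untreated controls, with significance at p < 0.05. Gemfibrozil served as internal positive control within each study.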
# [4] = test system: Rattus norvegicus; experiment: Effect on change in body weight gain (relative to untreated control) in cholesterol fed-male rats at 78 mg/kg/day
# Summary of the method: (§3)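 Male Sprague–Dawley rats, six per group, on a cholic acid- and cholesterol-supplemented diet. Compounds were mixed into the diet and given ad libitum for eight days. Change in body weight gain is expressed as a percentage of untreated controls. Significance was set at p < 0.05 versus untreated controls.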
# [5] = test system: Rattus norvegicus; experiment: Effect on level of total cholesterol (relative to untreated control) in cholesterol fed-male rats at 78 mg/kg/day; summary of the method: as §2
# [6] = test system: Rattus norvegicus; experiment: Effect on level of triglyceride in (relative to untreated control) in cholesterol fed-male rats at 76 mg/kg/day
# Summary of the method: (§4)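 Serum triglycerides were measured in groups of six male Sprague–Dawley rats on a cholic acid/cholesterol-supplemented diet. Compound was dosed in the diet, ad libitum, for eight days. Results are % change relative to untreated controls, with significance at p < 0.05.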
# [7] = test system: Rattus norvegicus; experiment: Effect on change in body weight gain (relative to untreated control) in cholesterol fed-male rats at 76 mg/kg/day; summary of the method: as §3
# [8] = test system: Rattus norvegicus; experiment: Effect on level of total cholesterol (relative to untreated control) in cholesterol fed-male rats at 76 mg/kg/day; summary of the method: as §2
# [9] = test system: Rattus norvegicus; experiment: Effect on level of apolipoprotein (Apo) AI (relative to untreated control) in cholesterol fed-male rats at 76 mg/kg/day; summary of the method: as §1
# [10] = test system: Rattus norvegicus; experiment: Effect on level of high density lipoprotein cholesterol (relative to untreated control) in cholesterol fed-male rats at 76 mg/kg/day; summary of the method: as §2
# [11] = test system: Rattus norvegicus; experiment: Effect on level of total cholesterol (relative to untreated control) in cholesterol fed-male rats at 38 mg/kg/day; summary of the method: as §2
# [12] = test system: Rattus norvegicus; experiment: Effect on level of high density lipoprotein cholesterol (relative to untreated control) in cholesterol fed-male rats at 38 mg/kg/day
# Summary of the method: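 Cholic acid/cholesterol-fed male Sprague–Dawley rats (n = 6 per group) were dosed via diet ad libitum for eight days. Lipoproteins were separated by ultracentrifugation and HDL cholesterol was quantified by an enzymatic colorimetric method. Values are % change relative to untreated controls, with significance at p < 0.05. Gemfibrozil was the internal positive control.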
# [13] = test system: Rattus norvegicus; experiment: Effect on change in body weight gain (relative to untreated control) in cholesterol fed-male rats at 38 mg/kg/day; summary of the method: as §3
# [14] = test system: Rattus norvegicus; experiment: Effect on level of apolipoprotein (Apo) AI (relative to untreated control) in cholesterol fed-male rats at 38 mg/kg/day; summary of the method: as §1
# [15] = test system: Rattus norvegicus; experiment: Effect on level of triglyceride in (relative to untreated control) in cholesterol fed-male rats at 38 mg/kg/day; summary of the method: as §4
# [16] = test system: Rattus norvegicus; experiment: Effect on level of apolipoprotein (Apo) AI (relative to untreated control) in cholesterol fed-male rats at 62 mg/kg/day; summary of the method: as §1
# [17] = test system: Rattus norvegicus; experiment: Effect on level of total cholesterol (relative to untreated control) in cholesterol fed-male rats at 62 mg/kg/day; summary of the method: as §2
# [18] = test system: Rattus norvegicus; experiment: Effect on level of high density lipoprotein cholesterol (relative to untreated control) in cholesterol fed-male rats at 62 mg/kg/day; summary of the method: as §2
# [19] = test system: Rattus norvegicus; experiment: Effect on change in body weight gain (relative to untreated control) in cholesterol fed-male rats at 62 mg/kg/day; summary of the method: as §3
# [20] = test system: Rattus norvegicus; experiment: Effect on level of triglyceride in (relative to untreated control) in cholesterol fed-male rats at 62 mg/kg/day; summary of the method: as §4
structure (smiles),measurement,setting,value
Cc1ccc(Cl)cc1/N=C(\S)N1CCC(O)C1 (stereo not given),Activity,[1],4%
same,Activity,[2],9%
same,Activity,[3],-24%
same,Activity,[4],2%
same,Activity,[5],-5%
Cc1ccc(Cl)cc1N/C(S)=N/[C@@H](C)CO,Activity,[6],1%
same,Activity,[7],10%
same,Activity,[8],48%
same,Activity,[9],20%
same,Activity,[10],32%
Cc1ccc(Cl)cc1/N=C(\S)NCC(=O)O,Activity,[11],24%
same,Activity,[12],8%
same,Activity,[13],10%
same,Activity,[14],14%
same,Activity,[15],4%
Cc1ccc(Cl)cc1N/C(S)=N/C[C@@H](C)O,Activity,[16],25%
same,Activity,[17],-1%
same,Activity,[18],60%
same,Activity,[19],-69%
same,Activity,[20],-68%
